The test system of data set [1] is GRPr-expressing prostate cancer xenografts. As to conditions: in vivo; cited from earlier work.
A further data set has as its system PC-3 xenografts. Put plainly: Combination therapy, tumor growth of PC-3 xenografts. As to conditions: PC-3 tumor bearing animals. Type of data set: in vivo, athymic nude male mice. Summed up: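 PC-3 cells (5 ×10⁶ in 1:1 media/Matrigel) were implanted in the shoulder of 6–8-week-old males. At about 100 mm³ the mice were randomised to four arms: sham (i.v. saline plus illumination), VTP, radiolabelled peptide (14.8 MBq retro-orbital i.v.), or both. For VTP, 4 h after the peptide, the photosensitizer (9 mg/kg, i.v. bolus, in 5% dextran) was followed immediately by 10 min of 755 nm laser to the tumour plus a 1 mm rim. Tumours were measured by caliper twice weekly to 34 days.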

The subject of a further data set is PC-3 tumors. Put plainly: Histology/IHC of PC-3 tumors. The format is in vivo, athymic nude male mice. Put shortly: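 PC-3 xenograft tumours were taken after treatment, fixed in 10% buffered formalin, paraffin-embedded and cut at 5 micron. Sections were stained with anti-mouse CD31 antibody for vessel density and by TUNEL for cell death. VTP was an i.v. photosensitizer (9 mg/kg) followed immediately by 10 min of 755 nm laser illumination of the tumour area.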

For data set [2], the system named is localized prostate cancer. As to conditions: published trial data in localized prostate cancer; ref not given; cited from earlier work.

Take “^111In-DOTA-PEG4-D-Phe-Gln-Trp-Ala-Val-Gly-His-Sta-Leu-NH2 [^111In-DOTA-AR]”: in data set [1], the “Fraction of delivered radioactivity washed out at 24 hours p.i.” value was “about 2/3” and the “Time of optimal tumor uptake post injection” value was 1 to 4 h.
With `CC[C@H]1c2cc3[n-]c(c(CC(=O)OC)c4nc(cc5[n-]c(cc(n2)[C@@H]1C)c(C(C)=O)c5C)[C@@H](C)[C@@H]4CCC(=O)[O-])c(C(=O)NCCS(=O)(=O)[O-])c3C.[H+].[H+].[Pd+2]` [VTP], the “Animals remaining tumor free at 34 days post treatment” value in the data set on PC-3 xenografts is reported as 2/12. In addition, in the data set on PC-3 tumors (24 hours post VTP treatment, compared to control tumors), the “Vessel density in PC-3 tumors (IHC anti-CD31)” value is “markedly reduced vessel density”. Moreover, the “TUNEL staining of tumors (cell death)” value with PC-3 tumors (PC-3 tumors, post VTP treatment) is reported as “stained positive”. In addition, the “Cases with absent evidence of cancer (local tumor ablation)” value in data set [2] is listed as 80%.

The values above are taken from article PMC5496795 (Clinical cancer research : an official journal of the …, 2017).
